Measurements: ChEMBL document CHEMBL1157505, “Design and in vitro characterization of highly sst2-selective somatostatin antagonists suitable for radiotargeting” (J Med Chem, 2008)
pIC50: −log10 of the molar value. Calls of active or inactive are those of the source. The rule behind the calls is not given here.

Key:
[1] = target: Somatostatin receptor type 1 (Homo sapiens, UniProt P30872); experiment: Displacement of [125I][LTT]SRIF28 from human cloned sst1 receptor by autoradiography
[2] = target: T1, Somatostatin receptor type 2 (Homo sapiens, UniProt P30874); experiment: Displacement of [125I][LTT]SRIF28 from human cloned sst2 receptor by autoradiography
T1 sequence (P30874 whole entry): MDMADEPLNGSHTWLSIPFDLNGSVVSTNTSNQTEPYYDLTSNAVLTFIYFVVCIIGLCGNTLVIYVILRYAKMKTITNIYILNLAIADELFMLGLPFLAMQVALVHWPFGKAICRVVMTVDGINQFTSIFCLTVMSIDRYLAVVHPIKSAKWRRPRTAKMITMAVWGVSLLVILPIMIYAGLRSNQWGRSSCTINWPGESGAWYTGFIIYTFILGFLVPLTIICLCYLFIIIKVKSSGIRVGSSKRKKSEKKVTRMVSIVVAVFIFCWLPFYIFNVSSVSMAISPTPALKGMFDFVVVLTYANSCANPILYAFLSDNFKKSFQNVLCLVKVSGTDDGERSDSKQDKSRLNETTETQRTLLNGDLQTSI

[3] = target: Somatostatin receptor type 3 (Homo sapiens, UniProt P32745); experiment: Displacement of [125I][LTT]SRIF28 from human cloned sst3 receptor by autoradiography
Chain of Somatostatin receptor type 3 (P32745 whole entry): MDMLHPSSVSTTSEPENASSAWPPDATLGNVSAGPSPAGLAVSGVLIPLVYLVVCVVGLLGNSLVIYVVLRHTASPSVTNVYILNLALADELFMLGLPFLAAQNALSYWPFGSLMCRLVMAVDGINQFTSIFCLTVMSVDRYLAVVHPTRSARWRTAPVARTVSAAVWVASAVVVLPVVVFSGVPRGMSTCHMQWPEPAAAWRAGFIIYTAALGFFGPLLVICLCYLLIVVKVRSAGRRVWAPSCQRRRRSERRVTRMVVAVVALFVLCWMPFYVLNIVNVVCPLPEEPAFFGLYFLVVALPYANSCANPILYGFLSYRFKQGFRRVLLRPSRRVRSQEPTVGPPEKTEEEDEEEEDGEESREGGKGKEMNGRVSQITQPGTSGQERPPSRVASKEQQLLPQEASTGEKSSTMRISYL

[4] = target: Somatostatin receptor type 4 (Homo sapiens, UniProt P31391); experiment: Displacement of [125I][LTT]SRIF28 from human cloned sst4 receptor by autoradiography
Chain of Somatostatin receptor type 4 (P31391 whole entry): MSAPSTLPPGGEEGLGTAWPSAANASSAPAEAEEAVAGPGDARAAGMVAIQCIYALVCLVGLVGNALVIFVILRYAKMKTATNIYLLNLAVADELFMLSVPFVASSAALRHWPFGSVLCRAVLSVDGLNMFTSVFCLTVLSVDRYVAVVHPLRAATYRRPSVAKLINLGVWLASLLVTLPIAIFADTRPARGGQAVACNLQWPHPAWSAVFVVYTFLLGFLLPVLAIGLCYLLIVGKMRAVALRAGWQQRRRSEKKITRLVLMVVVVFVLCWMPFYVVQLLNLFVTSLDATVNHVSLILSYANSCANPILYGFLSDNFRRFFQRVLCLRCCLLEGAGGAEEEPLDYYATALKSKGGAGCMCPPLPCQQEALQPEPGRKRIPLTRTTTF

[5] = target: Somatostatin receptor type 5 (Homo sapiens, UniProt P35346); experiment: Displacement of [125I][LTT]SRIF28 from human cloned sst5 receptor by autoradiography
Chain of Somatostatin receptor type 5 (P35346 whole entry): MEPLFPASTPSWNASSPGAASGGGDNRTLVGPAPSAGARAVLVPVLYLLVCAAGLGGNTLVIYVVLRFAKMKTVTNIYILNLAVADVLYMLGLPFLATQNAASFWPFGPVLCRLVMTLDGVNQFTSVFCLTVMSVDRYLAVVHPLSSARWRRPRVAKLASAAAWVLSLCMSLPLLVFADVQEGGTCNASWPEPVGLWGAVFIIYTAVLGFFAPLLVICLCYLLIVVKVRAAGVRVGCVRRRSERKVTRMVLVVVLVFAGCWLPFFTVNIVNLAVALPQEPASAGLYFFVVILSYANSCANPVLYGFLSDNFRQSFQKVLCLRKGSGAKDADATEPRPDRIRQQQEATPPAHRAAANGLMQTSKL

[6] = target: T1, Somatostatin receptor type 2; experiment: Antagonist activity at T7 epitope tagged human cloned sst2 expressed in HEK293 cells assessed as intracellular calcium release upto 10 uM; assay type: functional, cell-based
Method in brief: (§1)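 HEK-sst2 cells seeded on poly-D-lysine, cultured 1 day, loaded with Fluo-4NW dye (assay buffer HBSS/20 mM HEPES, 2.5 mM probenecid) 30 min 37 °C plus 30 min RT. Analogues alone up to 10 μM, or [Tyr3]-octreotide with 100-fold excess analogue; fluorescence (ex 485/em 520 nm) recorded 60 s at RT; percentage of ionomycin (25 μM) maximum over baseline; ≥3 experiments in triplicate.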

[7] = target: T1, Somatostatin receptor type 2; experiment: Antagonist activity at T7 epitope tagged human cloned sst2 expressed in HEK293 cells assessed as [Tyr3]octreotide-induced intracellular calcium release upto 10 uM; assay type: functional, cell-based; method in brief: as §1
[8] = target: T1, Somatostatin receptor type 2; experiment: Antagonist activity at T7 epitope tagged human cloned sst2 receptor expressed in HEK293 cells assessed as inhibition of [Tyr3]octreotide-induced receptor internalization upto 10 uM; assay type: functional, cell-based
Method in brief: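 Surface T7-tagged sst2 on HEK-sst2 cells labelled with anti-T7 antibody 2 h RT in DMEM-LH, then cells exposed 30 min at 37 °C to analogue (alone up to 10 μM or with [Tyr3]-octreotide), fixed in 3% paraformaldehyde, probed with HRP anti-mouse IgG, ABTS read at OD405; surface receptor as % of untreated; mean ± SEM, three experiments in duplicate.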

Chain of Somatostatin receptor type 1 (P30872 whole entry): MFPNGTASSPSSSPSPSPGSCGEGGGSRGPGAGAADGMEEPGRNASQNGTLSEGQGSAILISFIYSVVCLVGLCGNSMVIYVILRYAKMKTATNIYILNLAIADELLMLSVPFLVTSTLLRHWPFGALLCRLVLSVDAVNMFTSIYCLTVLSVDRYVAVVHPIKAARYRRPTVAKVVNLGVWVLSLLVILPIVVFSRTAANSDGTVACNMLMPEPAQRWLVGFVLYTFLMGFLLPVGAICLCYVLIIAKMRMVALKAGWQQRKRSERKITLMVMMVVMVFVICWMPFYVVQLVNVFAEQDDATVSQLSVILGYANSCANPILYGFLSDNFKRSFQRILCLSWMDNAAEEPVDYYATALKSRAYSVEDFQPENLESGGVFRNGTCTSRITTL

| pIC50 [1] | pIC50 [2] | pIC50 [3] | pIC50 [4] | pIC50 [5] | Activity [6] | Activity [7] | Activity [8] | Compound |
| --- | --- | --- | --- | --- | --- | --- | --- | --- |
| < 6.00 | 7.57 | 6.79 | < 6.00 | 6.49 | – | – | – | C[C@@H](O)[C@@H]1NC(=O)[C@H](CCCCN)NC(=O)[C@@H](Cc2c[nH]c3ccccc23)NC(=O)[C@H](Cc2ccc(NC(N)=O)cc2)NC(=O)[C@H](NC(=O)[C@@H](N)Cc2ccc(Cl)cc2)CSSC[C@@H](C(=O)N[C@@H](Cc2ccc(NC(=O)[C@@H]3CC(=O)NC(=O)N3)cc2)C(N)=O)NC1=O |
| – | – | – | – | – | inactive | Active | Active | C[C@@H](O)[C@@H]1NC(=O)[C@H](CCCCN)NC(=O)[C@@H](Cc2ccc(NC(N)=O)cc2)NC(=O)[C@H](Cc2ccc(NC(=O)[C@@H]3CC(=O)NC(=O)N3)cc2)NC(=O)[C@H](NC(=O)[C@@H](Cc2ccc(Cl)cc2)NC(=O)CN2CCN(CC(=O)O)CCN(CC(=O)O)CCN(CC(=O)O)CC2)CSSC[C@@H](C(=O)N[C@@H](Cc2ccc3ccccc3c2)C(N)=O)NC1=O |
| – | – | – | – | – | inactive | Active | Active | C[C@@H](O)[C@@H]1NC(=O)[C@H](CCCCN)NC(=O)[C@@H](Cc2c[nH]c3ccccc23)NC(=O)[C@H](Cc2ccc(O)cc2)NC(=O)[C@H](NC(=O)[C@H](N)Cc2ccc(Cl)cc2)CSSC[C@@H](C(=O)N[C@@H](Cc2ccc3ccccc3c2)C(N)=O)NC1=O |
| – | – | – | – | – | inactive | Active | Active | C[C@@H](O)[C@@H]1NC(=O)[C@H](CCCCN)NC(=O)[C@@H](Cc2c[nH]c3ccccc23)NC(=O)[C@H](Cc2ccc(NC(N)=O)cc2)NC(=O)[C@H](NC(=O)[C@H](N)Cc2ccc(Cl)cc2)CSSC[C@@H](C(=O)N[C@@H](Cc2ccc3ccccc3c2)C(N)=O)NC1=O |
| – | – | – | – | – | inactive | Active | Active | C[C@@H](O)[C@@H]1NC(=O)[C@H](CCCCN)NC(=O)[C@@H](Cc2c[nH]c3ccccc23)NC(=O)[C@H](Cc2ccc(NC(N)=O)cc2)NC(=O)[C@H](NC(=O)[C@H](N)Cc2ccc(Cl)cc2)CSSC[C@@H](C(N)=O)NC1=O |

The remaining lines, values behind:

| Compound | pIC50 [1] | pIC50 [2] | pIC50 [3] | pIC50 [4] | pIC50 [5] | Activity [6] | Activity [7] | Activity [8] |
| --- | --- | --- | --- | --- | --- | --- | --- | --- |
| C[C@@H](O)[C@@H]1NC(=O)[C@H](CCCCN)NC(=O)[C@@H](Cc2ccc(NC(N)=O)cc2)NC(=O)[C@H](Cc2ccc(NC(=O)[C@@H]3CC(=O)NC(=O)N3)cc2)NC(=O)[C@H](NC(=O)[C@H](Cc2ccc(Cl)cc2)NC(=O)CN2CCN(CC(=O)O)CCN(CC(=O)O)CCN(CC(=O)O)CC2)CSSC[C@@H](C(=O)N[C@H](Cc2ccc(O)cc2)C(N)=O)NC1=O | < 6.00 | – | < 6.00 | < 6.00 | < 6.00 | – | – | – |
| C[C@@H](O)[C@@H]1NC(=O)[C@H](CCCCN)NC(=O)[C@@H](Cc2ccc(NC(N)=O)cc2)NC(=O)[C@H](Cc2ccc(O)cc2)NC(=O)[C@H](NC(=O)[C@@H](Cc2ccc(Cl)cc2)NC(=O)CN2CCN(CC(=O)O)CCN(CC(=O)O)CCN(CC(=O)O)CC2)CSSC[C@@H](C(=O)N[C@@H](Cc2ccc3ccccc3c2)C(N)=O)NC1=O | – | – | – | – | – | inactive | Active | Active |
| C[C@@H](O)[C@@H]1NC(=O)[C@H](CCCCN)NC(=O)[C@@H](Cc2c[nH]c3ccccc23)NC(=O)[C@H](Cc2ccc(NC(N)=O)cc2)NC(=O)[C@H](NC(=O)[C@@H](Cc2ccc(Cl)cc2)NC(=O)CCNC(=O)CN2CCN(CC(=O)O)CCN(CC(=O)O)CCN(CC(=O)O)CC2)CSSC[C@@H](C(=O)N[C@@H](Cc2ccc3ccccc3c2)C(N)=O)NC1=O | – | – | – | – | – | inactive | Active | Active |
| C[C@@H](O)[C@@H]1NC(=O)[C@H](CCCCN)NC(=O)[C@@H](Cc2c[nH]c3ccccc23)NC(=O)[C@H](Cc2ccc(O)cc2)NC(=O)[C@H](NC(=O)[C@@H](Cc2ccc([N+](=O)[O-])cc2)NC(=O)CN2CCN(CC(=O)O)CCN(CC(=O)O)CCN(CC(=O)O)CC2)CSSC[C@@H](C(=O)N[C@H](Cc2ccc(O)cc2)C(N)=O)NC1=O | – | – | – | – | – | inactive | Active | Active |
